Data set [1] addresses T1, D(4) dopamine receptor (Homo sapiens) (UniProt P21917).
T1 sequence (whole entry): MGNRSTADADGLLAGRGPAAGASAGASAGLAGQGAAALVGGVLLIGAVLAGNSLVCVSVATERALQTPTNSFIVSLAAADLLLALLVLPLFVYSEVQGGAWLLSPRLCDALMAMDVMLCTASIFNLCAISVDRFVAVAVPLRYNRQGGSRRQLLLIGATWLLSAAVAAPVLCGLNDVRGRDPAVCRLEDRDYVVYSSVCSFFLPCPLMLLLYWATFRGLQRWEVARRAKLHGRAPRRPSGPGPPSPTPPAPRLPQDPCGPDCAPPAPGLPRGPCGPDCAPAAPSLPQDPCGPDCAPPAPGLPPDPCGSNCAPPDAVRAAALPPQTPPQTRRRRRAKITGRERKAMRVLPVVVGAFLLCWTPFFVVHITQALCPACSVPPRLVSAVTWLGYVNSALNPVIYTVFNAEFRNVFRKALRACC
Kind of data set: Antagonist activity at human D4 receptor expressed in CHOK1 cells assessed as inhibition of dopamine-induced beta-arrestin recruitment measured after 90 mins by luminescence assay relative to control. In kind it is cell-based. Details: concentration or dose not given beside the values. (In general: Arrestin recruitment assays detect the binding of arrestin to an activated receptor.)

The target of data set [2] is T2, D(4) dopamine receptor (Homo sapiens, UniProt P21917).
T2 sequence (P21917 whole entry): T1 sequence (whole entry)
Nature of the data set: Antagonist activity at human D4 receptor expressed in CHOK1 cells assessed as inhibition of dopamine-induced beta-arrestin recruitment measured after 90 mins by luminescence assay. In kind it is cell-based.

Data set [3] concerns the target T3, D(3) dopamine receptor (Homo sapiens, UniProt P35462). Kind of data set: Antagonist activity at human D3 receptor expressed in CHOK1 cells assessed as inhibition of dopamine-induced beta-arrestin recruitment measured after 90 mins by luminescence assay relative to control. In kind it is cell-based. The gist of the method:
(§1)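 Antagonist-mode PathHunter β-arrestin assay in CHO-K1 cells stably expressing human D2R long isoform or D3R, seeded overnight. Compound dilutions in PBS with 0.2 μM metabisulfite were co-incubated with an EC80 dopamine concentration for 90 min at 37 °C. Detection reagent was added for 45–60 min at room temperature, then luminescence was read. Values are % of dopamine EC80 response, from nonlinear regression of triplicate runs, n = 3–4.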

The target of data set [4] is T2, D(4) dopamine receptor. Kind of data set: Agonist activity at human D4 receptor expressed in CHOK1 cells assessed as inhibition of forskolin-induced cAMP accumulation measured after 30 mins by Eu-cAMP tracer based TR-FRET assay. In kind it is functional, cell-based. The gist of the method:
(§2)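 LANCE Ultra TR-FRET cAMP assay in CHO-K1 cells stably expressing human D2R long isoform or D4R. Cells were plated in HBSS/5 mM HEPES/0.2 μM metabisulfite, then immediately given compound plus forskolin (10 μM final) for 30 min at room temperature. Eu-cAMP tracer and ULight-anti-cAMP were added for 2 h in the dark. Values are % of maximal dopamine signal, nonlinear regression of triplicate runs, n = 3–4.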
On the technique in general: cAMP levels reflect the balance of adenylyl cyclase and phosphodiesterase activity.

Data set [5] deals with T2, D(4) dopamine receptor. Kind of data set: Antagonist activity at human D4 receptor expressed in CHOK1 cells assessed as suppression of dopamine-induced inhibition of forskolin-stimulated cAMP accumulation measured after 30 mins by Eu-cAMP tracer based TR-FRET assay. In kind it is functional, cell-based.
The target of data set [6] is T1, D(4) dopamine receptor (Homo sapiens). Kind of data set: Antagonist activity at human D4 receptor expressed in CHOK1 cells assessed as suppression of dopamine-induced inhibition of forskolin-stimulated cAMP accumulation measured after 30 mins by Eu-cAMP tracer based TR-FRET assay relative to dopamine. In kind it is functional, cell-based. Details: concentration or dose not given beside the values; call rule not given here.

Data set [7] has the same target. Nature of the data set: Agonist activity at human D4 receptor expressed in CHOK1 cells assessed as induction of beta-arrestin recruitment measured after 90 mins by luminescence assay relative to control. In kind it is cell-based. Summed up:
(§3)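 PathHunter enzyme-complementation assay in CHO-K1 cells stably expressing human D2R long isoform, D3R or D4R, seeded overnight in Ham's F12/10% FBS. Compounds were diluted in PBS with 0.2 μM sodium metabisulfite and applied at multiple concentrations for 90 min at 37 °C. Detection reagent was added for 45–60 min at room temperature, then luminescence was read. Values are % of maximal dopamine response, from nonlinear regression of triplicate runs, mean ± SEM, n = 3–4.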

The target in data set [8] is T4, D(2) dopamine receptor (Homo sapiens, UniProt P14416). Nature of the data set: Antagonist activity at human D2L receptor expressed in CHOK1 cells assessed as suppression of dopamine-induced inhibition of forskolin-stimulated cAMP accumulation measured after 30 mins by Eu-cAMP tracer based TR-FRET assay relative to dopamine. In kind it is cell-based. As to conditions: 0.5 h.

For data set [9], the target named is T2, D(4) dopamine receptor. Kind of data set: Agonist activity at human D4 receptor expressed in CHOK1 cells assessed as induction of beta-arrestin recruitment measured after 90 mins by luminescence assay. In kind it is cell-based. Summed up:
as §3

Data set [10] has as its target T2, D(4) dopamine receptor. Nature of the data set: Displacement of [3H]N-methylspiperone from human D4.4 receptor expressed in HEK293 cell membranes measured after 60 mins by scintillation counting method. The gist of the method:
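Frozen HEK293 membranes stably expressing human D4.4R (30 μg/well) in EBSS-bicarbonate buffer, pH 7.4, were incubated with 0.4 nM [3H]N-methylspiperone and half-log compound dilutions (30% DMSO vehicle) for 60 min at room temperature. Nonspecific binding was defined by 10 μM (+)-butaclamol. Samples were filtered on GF/B filters and counted by scintillation.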

The target in data set [11] is T2, D(4) dopamine receptor. Kind of data set: Displacement of [3H](R)-(+)-7-OH-DPAT from human D4.4 receptor expressed in HEK293 cell membranes measured after 90 mins by scintillation counting method. Summed up:
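HEK293 cells stably expressing human D4.4R; membranes used fresh in 50 mM Tris, 10 mM MgCl2, 1 mM EDTA, pH 7.4. 60 μg protein/well with 3 nM [3H]-(R)-(+)-7-OH-DPAT (final), half-log dilutions in 30% DMSO, in triplicate. 90 min at room temperature, then GF/B filtration. Nonspecific binding with 10 μM (+)-butaclamol.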

Data set [12] deals with T4, D(2) dopamine receptor. Kind of data set: Agonist activity at human D2L receptor expressed in CHOK1 cells assessed as induction of beta-arrestin recruitment measured after 90 mins by luminescence assay relative to control. In kind it is cell-based. Summed up:
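PathHunter enzyme-complementation assay in CHO-K1 cells stably expressing human D2R long isoform, seeded 2625 cells/well and incubated overnight. Compounds diluted in PBS with 0.2 μM sodium metabisulfite, tested at multiple concentrations, 90 min at 37 °C. Detection reagent then 45–60 min at room temperature, luminescence read. Normalized to maximal dopamine response. Nonlinear regression of triplicate runs, n = 3–4.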

Data set [13] has as its target T3, D(3) dopamine receptor. Kind of data set: Agonist activity at human D3 receptor expressed in CHOK1 cells assessed as induction of beta-arrestin recruitment measured after 90 mins by luminescence assay relative to control. In kind it is cell-based. The gist of the method:
as §3

Data set [14] concerns the target T1, D(4) dopamine receptor (Homo sapiens). Kind of data set: Agonist activity at human D4 receptor expressed in CHOK1 cells assessed as inhibition of forskolin-induced cAMP accumulation measured after 30 mins by Eu-cAMP tracer based TR-FRET assay relative to dopamine. In kind it is functional, cell-based. The gist of the method: as §2
Data set [15] concerns the target T4, D(2) dopamine receptor. Kind of data set: Agonist activity at human D2L receptor expressed in CHOK1 cells assessed as inhibition of forskolin-induced cAMP accumulation measured after 30 mins by Eu-cAMP tracer based TR-FRET assay relative to dopamine. In kind it is cell-based. As to conditions: 0.5 h.
In data set [16] the target is T4, D(2) dopamine receptor. Nature of the data set: Agonist activity at human D2L receptor expressed in CHOK1 cells assessed as induction of beta-arrestin recruitment measured after 90 mins by luminescence assay. In kind it is cell-based. Summed up:
as §3

The target in data set [17] is T4, D(2) dopamine receptor. Kind of data set: Agonist activity at human D2L receptor expressed in CHOK1 cells assessed as inhibition of forskolin-induced cAMP accumulation measured after 30 mins by Eu-cAMP tracer based TR-FRET assay. In kind it is cell-based. Summed up:
as §2

The target in data set [18] is T3, D(3) dopamine receptor. Nature of the data set: Agonist activity at human D3 receptor expressed in CHOK1 cells assessed as induction of beta-arrestin recruitment measured after 90 mins by luminescence assay. In kind it is cell-based. The gist of the method:
as §3

Data set [19] has as its target T3, D(3) dopamine receptor. Kind of data set: Displacement of [3H]N-methylspiperone from human D3 receptor expressed in HEK293 cell membranes measured after 60 mins by scintillation counting method. Summed up: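 HEK293 cells stably expressing human D3R; membranes in EBSS buffer pH 7.4, stored at −80 °C. 20 μg protein/well with 0.4 nM [3H]N-methylspiperone (final), half-log dilutions in 30% DMSO, in triplicate. 60 min at room temperature, then GF/B filtration. Nonspecific binding with 10 μM (+)-butaclamol.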
A general note: Displacement assays read how much labelled ligand stays bound in the presence of the test substance.

For data set [20], the target named is T4, D(2) dopamine receptor. Kind of data set: Antagonist activity at human D2L receptor expressed in CHOK1 cells assessed as inhibition of dopamine-induced beta-arrestin recruitment measured after 90 mins by luminescence assay. In kind it is cell-based. Summed up: as §1
In data set [21] the target is T4, D(2) dopamine receptor. Kind of data set: Antagonist activity at human D2L receptor expressed in CHOK1 cells assessed as inhibition of dopamine-induced beta-arrestin recruitment measured after 90 mins by luminescence assay relative to control. In kind it is cell-based. Summed up: as §1
Data set [22] deals with T3, D(3) dopamine receptor. Nature of the data set: Antagonist activity at human D3 receptor expressed in CHOK1 cells assessed as inhibition of dopamine-induced beta-arrestin recruitment measured after 90 mins by luminescence assay. In kind it is cell-based. The gist of the method: as §1

Here are results for 3 molecules from ChEMBL document CHEMBL4390675, “Dopamine D4 Receptor-Selective Compounds Reveal Structure-Activity Relationships that Engender Agonist Efficacy” (J Med Chem, 2019).

Bounds are passed on as bounds.

T3 sequence (P35462 whole entry, canonical isoform): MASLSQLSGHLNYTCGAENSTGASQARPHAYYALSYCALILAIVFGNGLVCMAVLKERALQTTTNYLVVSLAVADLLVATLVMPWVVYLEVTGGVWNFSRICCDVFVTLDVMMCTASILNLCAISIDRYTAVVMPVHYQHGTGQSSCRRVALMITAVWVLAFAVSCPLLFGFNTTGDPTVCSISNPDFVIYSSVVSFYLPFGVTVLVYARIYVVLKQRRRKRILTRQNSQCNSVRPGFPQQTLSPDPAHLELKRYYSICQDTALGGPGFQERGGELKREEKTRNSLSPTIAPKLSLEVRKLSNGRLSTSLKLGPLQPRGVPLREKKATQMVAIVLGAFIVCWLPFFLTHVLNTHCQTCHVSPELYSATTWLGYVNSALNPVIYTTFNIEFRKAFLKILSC
T4 sequence (P14416 whole entry): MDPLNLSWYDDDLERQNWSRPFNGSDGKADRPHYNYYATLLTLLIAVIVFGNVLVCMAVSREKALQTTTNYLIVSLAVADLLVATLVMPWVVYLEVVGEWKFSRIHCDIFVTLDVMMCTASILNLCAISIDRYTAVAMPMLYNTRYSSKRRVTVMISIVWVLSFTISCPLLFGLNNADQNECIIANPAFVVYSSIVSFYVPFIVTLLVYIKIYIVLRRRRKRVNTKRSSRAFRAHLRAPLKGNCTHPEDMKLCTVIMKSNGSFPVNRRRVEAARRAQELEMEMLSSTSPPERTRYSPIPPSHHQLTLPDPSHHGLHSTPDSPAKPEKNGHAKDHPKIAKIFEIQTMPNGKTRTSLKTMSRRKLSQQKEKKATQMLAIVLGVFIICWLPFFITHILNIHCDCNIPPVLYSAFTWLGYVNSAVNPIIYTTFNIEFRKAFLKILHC

In general, inhibition refers to the drop in the measured response relative to a control, in per cent. One may read the IC50 as the point on the concentration scale where inhibition reaches its midpoint. The EC50 is the midpoint of the concentration-response curve. As a reminder, the Emax is the greatest response seen or fitted, relative to the assay's reference. One may read the Ki as the equilibrium dissociation constant of an inhibitor or competing ligand from its target. Consider `CCc1cccc(NC(=O)CN2CCN(c3ccccn3)CC2)c1`, for which the figures for the inhibition in data set [1], in data set [3] and in [6] were 59.7%, 100% and 58.4%, respectively. The IC50 stood at 370 nM in data set [2] (read-out: IC50) and 1310 nM in [5]. For the same molecule, the EC50 is 28.7 nM in data set [4] (read-out: EC50) and 133 nM in [9] (read-out: EC50). For the same molecule, the Emax was determined as 26.2% in data set [7]; 18.7% in data set [12]; 44.7% in data set [13]; 58% in [14]; 18.8% in data set [15]. Moreover, the “inhibition (INH)” value in data set [8] is recorded as 88%. The Ki in data set [10] is 67.9 nM; in data set [11] it was 2.23 nM.

For the molecule `O=C(CN1CCN(c2ccc(Cl)cn2)CC1)Nc1cncnc1`, the EC50 entry in data set [16], in data set [4], in data set [9], in data set [17] and in data set [18] was “Not Active” each time. Moreover, the IC50 in data set [2] (read-out: IC50) is over 100000 nM; in data set [5], over 100000 nM; in [20] it was “Not Active”; in data set [22], “Not Active”. Moreover, in data set [8], the “inhibition (INH)” value was 76.2%. Also, the Ki in data set [10] and in data set [19] was over 50000 nM throughout. Further, the INH result in [21] was “Not Active”.

In the case of `O=C(CN1CCN(c2ccccn2)CC1)Nc1cncnc1`, the EC50 entry in data set [16], in data set [4], in [9], in data set [17] and in [18] was “Not Active” throughout. Also, the IC50 entry is “Not Active” in [2], over 100000 nM in [5], “Not Active” in [20] and “Not Active” in [22]. Also, the “inhibition (INH)” value in data set [8] stood at 98.1%. Moreover, the inhibition constant (Ki) in data set [10] was 39300 nM; in [19], over 50000 nM. Also, the INH entry in data set [21] is listed as “Not Active”.
